Sampled rows, rich in hits. Any-hit rate of the full collection: about 2.6%.
rRNA inh HTS = inhibits bacterial ribosomal RNA function over humanized ribosomes; E. coli WT GFP vs humanized-ribosome RFP mutants, fluorescence, 24 h; active compounds read low; DMSO median 0, no signal -100; GFP signal change (wild-type ribosome), % (test concentration not listed); 350,000 tested, 1.6% active;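 active = significant combined selectivity score with lowered wild-type GFP, culture density cut under 30%, mutant RFP and density less affected; inactive = any of these conditions unmet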
SR-BI HDL uptake = mouse SR-BI HDL lipid transfer inhibition. Q61009. ldlA[mSR-BI] CHO cells, DiI-HDL uptake fluorescence, 3 h. inhibition, % at 12.5 µM. 320,000 tested, 0.96% active. AID 488896;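 active = mean replicate inhibition of at least 70% and a set share of replicates each scoring 70 or more; inconclusive = meets just one of the two criteria; inactive = fails both criteria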;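 note: 0% = median of neutral control wells and 100% = median of positive control wells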
Target sequence (Q61009 whole entry, looked up): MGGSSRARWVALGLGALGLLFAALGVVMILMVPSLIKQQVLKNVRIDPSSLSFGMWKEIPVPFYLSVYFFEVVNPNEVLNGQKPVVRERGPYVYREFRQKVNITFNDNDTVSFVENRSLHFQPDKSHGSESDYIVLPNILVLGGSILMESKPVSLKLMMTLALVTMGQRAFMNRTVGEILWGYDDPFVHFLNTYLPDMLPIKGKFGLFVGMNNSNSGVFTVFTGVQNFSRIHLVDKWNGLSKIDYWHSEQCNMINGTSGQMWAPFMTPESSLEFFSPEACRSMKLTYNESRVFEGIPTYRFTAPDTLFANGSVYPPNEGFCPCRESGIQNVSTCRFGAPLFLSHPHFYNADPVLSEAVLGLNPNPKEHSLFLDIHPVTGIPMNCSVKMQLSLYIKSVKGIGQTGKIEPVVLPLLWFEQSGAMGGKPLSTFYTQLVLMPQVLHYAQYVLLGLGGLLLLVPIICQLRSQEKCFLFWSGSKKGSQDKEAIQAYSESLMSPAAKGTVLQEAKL
Xi reactivation = reactivates the inactive X chromosome in mouse fibroblasts; XiGFP mouse fibroblasts, % GFP-positive cells imaging, 3 d; cells co-treated with 5-aza-dC sensitizer; scaled so ellipticine positive control = 100%; activation, % at 7.58 µM; 360,000 tested, 0.055% active; AID 743238;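 active = mean normalized replicate activation at least 10% and every replicate at or above 10%; inconclusive = only one of the two criteria met; inactive = mean below 10% and not all replicates reach 10%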;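 note: 0% = median of on-plate neutral control wells and 100% = ellipticine 6 µM median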
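Material: XiGFP fibroblasts, SV40-immortalized; Buffer or medium: DMEM containing 5-aza-dC; Compound dosing: single point; Times: 3 days compound exposure.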
dFosB activator = mouse delta FosB homodimer activation | activation, % at 25 µM | P13346 | purified delta FosB, TAMRA-CDK5 oligo fluorescence polarization; percent of positive-control signal above neutral wells | 340,000 tested, 0.99% active;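 active = mean activation above about 17%, with every replicate also reaching it, limit read from the data, passing the limit was not always enough; inconclusive = only one of the two conditions met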
PvdQ acylase = blocks Pseudomonas aeruginosa PvdQ acylase activity | purified PvdQ acylase, fluorescence plate reader | inhibition, % at 10 µM | 340,000 tested, 0.063% active | AID 488965; in the data active = inhibition above about 30%, passing the limit was not always enough; inconclusive = no clear call, values can overlap the other calls;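 note: 0% = vehicle neutral wells and 100% = reference inhibitor wells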
SR-BI DiI-HDL act = SR-BI HDL lipid transfer activation; CHO ldlA[mSR-BI] cells, DiI-HDL uptake fluorescence, 3 h; 100 = double the neutral-control signal; activation, % at 12.5 µM; 320,000 tested, 0.096% active; AID 504775;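 active = mean replicate activation of at least 60% and every replicate at or above 60%; inconclusive = mean or all-replicate condition met, but not both; inactive = mean below 60% and not all replicates reaching 60%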;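 note: 0% = median plate neutral-control signal and 100% = twice that signal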
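system = CHO ldlA[mSR-BI] cells, LDL receptor-null, SR-BI overexpressing | medium = Ham's F12 with 0.5% BSA, HEPES 25 mM, pH 7.4 | probe or stimulus = DiI-HDL 10 µg/mL | compound dosing = single-point compound dose | incubation = compound exposure 3 h, 37 °C | technique = DiI fluorescence, bottom read | read-out = cell-associated DiI fluorescence as measure of HDL uptake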
* marks the source's active call; other numbers are inactive results; ? = inconclusive; nt = no result shown.

SMILES | rRNA inh HTS | SR-BI HDL uptake | Xi reactivation | dFosB activator | PvdQ acylase | SR-BI DiI-HDL act
CCOc1ccc(-c2nnc3ccc(SCC(=O)Nc4nc5ccccc5s4)nn23)cc1 | nt | -3 | 1 | -4 | -25 | 3
O=C(Cn1nc(C(F)F)cc1C1CC1)NCCC1=CCCCC1 | -21 | -2 | nt | -1 | -5 | 2
CC(NC(=O)c1cccnc1)C(=O)O (stereo unspecified) | 10 | -6 | 0 | 4 | 1 | 21
O=C(NC(=S)N1CCOCC1)c1cn(-c2ccccc2)nc1-c1ccccc1 | -19* | 17 | 0 | -21 | -5 | -17
Cc1ccc(OCCn2c(=O)cnc3ccccc32)cc1 | nt | -18 | nt | -3 | -3 | 18
CCOC(=O)c1c(NC(=O)c2ccco2)sc2c1CCCC2 | nt | 5 | nt | 5 | -12 | -5
COc1ccc(-c2cc(C(F)(F)F)n3nc(C(=O)NCCN4CCOCC4)cc3n2)cc1 | -2 | 77* | 0 | -21 | -16 | -77
COc1cnc(-c2cccc(C(F)(F)F)c2)nc1OC | 15 | 0 | 0 | -8 | -2 | 0
OCCNc1nc2ccccc2nc1NCCO | nt | -3 | 0 | -7 | -1 | 3
Cn1c(NC(=O)C[n+]2cc(-c3ccc(Cl)cc3)n3c2CCC3)cc(=O)n(C)c1=O | 15 | 15 | 0 | -7 | -25 | -15
CCOc1ccc2nc(NC(=O)c3cnccn3)sc2c1 | nt | -39 | nt | -5 | -3 | 39
COC(=O)c1cc(S(=O)(=O)N(C)C2CCCCC2)oc1C | -27* | nt | 0 | nt | nt | nt
c1ccc(Nc2nc(N3CCCCC3)nc(N3CCCCC3)n2)cc1 | nt | 42 | nt | -2 | -11 | -42
Cc1ccc(S(=O)(=O)N2[C@H](c3ccccc3)CC(=O)[C@@H]3CN(S(=O)(=O)c4ccccc4C)[C@H](c4ccccc4)C[C@@H]32)cc1 | 34 | nt | 0 | nt | nt | nt
O=C(N/N=C/c1cc([N+](=O)[O-])ccc1O)c1ccc(COc2ccc3c(c2)CCC3)o1 | nt | 136* | 0 | 1 | -3 | -136
O=C(Nc1cccc(-c2cccc(Cl)c2)c1)C1CCN(Cc2ccc(CO)o2)CC1 | -59 | 1 | 0 | 4 | -13 | -1
O=C(Nc1ccc(N2CCCC2)cc1)c1cccc(Cl)c1 | 2 | 86* | 0 | -11 | -12 | -86
CCOc1ccc(NC(=O)NCCN2CCN(c3cccc(C)c3C)CC2)cc1 | -1 | 22 | 0 | -4 | -16 | -22
CCC(=O)N(C)C[C@H]1Oc2ncc(Br)cc2C(=O)N([C@@H](C)CO)C[C@@H]1C | 4 | nt | -1 | nt | nt | nt
CCOCCCNC(=O)C1CCN(S(=O)(=O)c2ccc3nc4c(c(C(=O)O)c3c2)CCCCC4)CC1 | 8 | -14 | 0 | -2 | -10 | 14
O=C(Nc1cccc(Cl)c1)N1N=CCC1c1ccccc1 (stereo unspecified) | -27* | nt | 0 | nt | nt | nt
CCOC(=O)C1=C(COC(=O)C2(C)CC2(Cl)Cl)NC(=O)NC1c1ccc(OC)cc1 (stereo unspecified) | -19 | 73* | 0 | -11 | -7 | -73
O=C(O)c1[nH]c2ccc(Br)cc2c1CCN1C(=O)c2cccc([N+](=O)[O-])c2C1=O | -28* | nt | 0 | -11 | 2 | nt
CC(=O)c1cccc(NC(=O)c2cccc(N3C(=O)c4ccccc4C3=O)c2)c1 | 2 | 34 | 0 | 31* | -11 | nt
O=C(c1ccc2c(c1)OCCO2)C1CCN(S(=O)(=O)c2ccccc2F)CC1 | nt | -20 | nt | -7 | 3 | 20
SMILES | rRNA inh HTS | SR-BI HDL uptake | Xi reactivation | dFosB activator | PvdQ acylase | SR-BI DiI-HDL act
O=C(N/N=C/c1ccc([N+](=O)[O-])cc1)c1ccc(COc2ccccc2-c2ccccc2)cc1 | nt | 99* | 0 | 0 | 3 | -99
O=C1CC(c2cc(Br)ccc2F)c2cc3c(cc2N1)CCC3 (stereo unspecified) | 15 | -7 | nt | 41* | -9 | 7
COc1cccc(/C=N/NC(=O)CSc2cccc3cccnc23)c1 | -12 | -8 | 0 | -9 | -11 | 8
OC[C@H]1[C@H](c2ccc(-c3ccc(F)cc3)cc2)[C@@H]2CN(Cc3ccncc3)CCCCN12 | -19* | nt | 0 | nt | nt | nt
COc1ccc(C(=O)Nc2ccc(S(=O)(=O)Nc3nccc(C)n3)cc2)cc1 | 11 | 9 | 0 | -1 | -17 | -9
O=C(NC1CCCC1)N1CCCCN2[C@H](C1)[C@H](c1ccc(-c3ccncc3)cc1)[C@@H]2CO | -1 | nt | 0 | nt | nt | nt
O=C1NC(Cc2c[nH]c3ccccc23)C(=O)N1c1ccc(F)cc1 (stereo unspecified) | nt | 5 | nt | -6 | -13 | -5
COc1ccc([N+](=O)[O-])cc1NC(=O)C(C)N1CCN(C(=O)c2ccco2)CC1 (stereo unspecified) | 12 | 72* | 0 | -8 | -5 | -72
COc1ccccc1CNC(=O)C(NS(=O)(=O)c1ccc2c(c1)OCCO2)C(C)C (stereo unspecified) | nt | -7 | 0 | 28* | -8 | 7
O=C(Nc1ccc(-c2csc(Nc3cccc(C(F)(F)F)c3)n2)cc1)c1ccccc1 | 1 | 97* | 0 | 1 | -14 | -97
O=C(Nc1ccc2c(c1)OCCO2)c1ccc(S(=O)(=O)N2CCCCC2)cc1 | -32* | 42 | nt | -2 | 3 | -42
CCOC(=O)Cc1csc(NC(=O)NC2(C(F)(F)F)Oc3cc(Cl)c(Cl)cc3O2)n1 | nt | 19 | nt | -1 | -26 | -19
COC(=O)c1cc2c(c3c4ccccc4n(S(=O)(=O)c4ccc(OC)cc4)c13)C(=O)N(C)C2 | -7 | nt | 0 | nt | nt | nt
Oc1ccccc1C=NNC(=S)Nc1ccc(F)cc1 | -52 | 101* | 1 | -10 | 4 | -101
Cc1noc(C)c1COc1ccc(C(=O)NNC(=O)c2ccccc2O)cc1 | -1 | 95* | 0 | -7 | -18 | -95
Cc1cc(C)nc(N/N=C/c2cc3c(cc2[N+](=O)[O-])OCO3)n1 | 13 | 37 | 0 | 7 | -3 | -37
CCCC(=O)N1CCN(c2nc3ccc(Br)cc3s2)CC1 | -32 | -5 | 0 | -1 | -14 | 5
O=C(NCCOC(=O)Nc1cccc2ccccc12)OCc1ccccc1 | -34* | -18 | 0 | -2 | -12 | 18
C=CCn1c(SCC(=O)N2CC(=O)Nc3ccccc32)nc2scc(-c3cccs3)c2c1=O | nt | 15 | nt | 4 | -9 | -15
CCOc1ccc(-n2c(-c3ccccc3)c[n+]3c2CCCCC3)cc1 | -43* | 4 | 0 | -1 | -4 | -4
COc1ccc(-c2cc(C(F)(F)F)n3nc(C(=O)Nc4c(C)n(C)n(-c5ccccc5)c4=O)c(Cl)c3n2)cc1 | 8 | 79* | 0 | -7 | -7 | -79
